Each block holds one compound with its values, some of them ahead of it. Residues, ends and D or L forms follow the SMILES beside them. *: point of attachment. X1 = CC1(C)N(O)C(c2ccc(OCC(=O)*)cc2)=[N+]([O-])C1(C)C
Columns and labels:
PC-12 [1] = assay: Free radical scavenging activity of compound (25 uM) evaluated against hydrogen peroxide in PC12 cells; type: functional, cell-based; conditions: Rattus norvegicus
Method in brief: (§1)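 PC12 cells were grown in DMEM with 10% heat-inactivated horse serum, 5% FBS and 1.0 mM pyruvate at 37 °C and 5% CO₂. Cells were seeded at 20 000/well on poly-L-lysine and attached 24 h, then pretreated 1 h with 12.5–200 µM compound. Insults were: NO, 2 mM nitroprusside for 2 h, then 14 h in fresh medium; H₂O₂, 1 mM for 1 h; OH, 1 mM H₂O₂/30 µM Fe(II) for 1 h. Survival was read by MTT.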

PC-12 [2] = assay: Free radical scavenging activity of compound (25 uM) evaluated against […] in PC12 cells; type: functional, cell-based; conditions: Rattus norvegicus
Rattus norvegicus [3] = species: Rattus norvegicus; assay: Concentration of compound (0.1 umol/L) required to inhibit acetylcholine-induced vasorelaxation of rat aortic strip relative to control; type: functional, Aorta
Rattus norvegicus [4] = assay: Thrombolytic activity (15.0 umol/kg) expressed as the reduction of thrombus mass determined in male wistar rats; type: functional
Method in brief: (§2)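 Male Wistar rats (200–300 g) were anesthetized with pentobarbital sodium (80.0 mg/kg i.p.). A steel helix was left for 15 min in 1.0 mL of carotid blood, then weighed. It was placed in a heparin-filled (50 IU/mL) polyethylene shunt into the left jugular vein. Heparin and then the test agent were injected through the shunt. Blood circulated 90 min, the helix was reweighed, and thrombus mass reduction was recorded (ANOVA).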

Oryctolagus cuniculus [5] = species: Oryctolagus cuniculus; assay: Effect (0.6 ug) on euglobulin clot lysis time determined using rabbit euglobulin; type: functional
Method in brief: (§3)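 Rabbit plasma was diluted 1:20 in distilled water and precipitated at pH 5.7 with 0.25% acetic acid for 30 min at 4 °C. It was spun at 2000g for 15 min, and the euglobulin pellet was resuspended to the original plasma volume in 50 mM sodium barbiturate buffer (pH 7.8; 1.66 mM CaCl₂, 0.68 mM MgCl₂, 93.96 mM NaCl). Saline, urokinase or test agent was added to the clots, and time to clot lysis was read in a microplate.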

Rattus norvegicus [6] = species: Rattus norvegicus; assay: Concentration of compound (0.01 umol/L) required to inhibit acetylcholine-induced vasorelaxation of rat aortic strip relative to control; type: functional, Aorta
Oryctolagus cuniculus [7] = species: Oryctolagus cuniculus; assay: Effect (2.2 ug) on euglobulin clot lysis time determined using rabbit euglobulin; type: functional; method in brief: as §3
Oryctolagus cuniculus [8] = species: Oryctolagus cuniculus; assay: Fibrinolytic activity (0.2 ug) determined in fibrinogen-agarose mixture coagulated with […] of thrombin; type: functional
Method in brief: (§4)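 Plates were cast from equal volumes of 0.3% rabbit fibrinogen and 0.95% agarose, both in 50 mM sodium barbiturate buffer (pH 7.8), clotted with thrombin (100 IU/mL) and held 30 min at 4 °C. Wells 5 mm across were punched and loaded with 30 µL of saline, urokinase or test agent. Fibrinolysis was expressed as lysis area.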

Oryctolagus cuniculus [9] = species: Oryctolagus cuniculus; assay: Fibrinolytic activity (0.4 ug) determined in fibrinogen-agarose mixture coagulated with […] of thrombin; type: functional; method in brief: as §4
Rattus norvegicus [10] = assay: Thrombolytic activity (10.0 umol/kg) expressed as the reduction of thrombus mass determined in male wistar rats; type: functional; method in brief: as §2
Oryctolagus cuniculus [11] = species: Oryctolagus cuniculus; assay: Effect (1.1 ug) on euglobulin clot lysis time determined using rabbit euglobulin; type: functional; method in brief: as §3
Rattus norvegicus [12] = assay: Thrombolytic activity (5.0 umol/kg) expressed as the reduction of thrombus mass determined in male wistar rats; type: functional; method in brief: as §2
Rattus norvegicus [13] = species: Rattus norvegicus; assay: Concentration of compound (1 umol/L) required to inhibit acetylcholine-induced vasorelaxation of rat aortic strip relative to control; type: functional, Aorta
PC-12 [14] = assay: Free radical scavenging activity of compound (25 uM) evaluated against OH in PC12 cells; type: functional, cell-based; conditions: Rattus norvegicus; method in brief: as §1
Oryctolagus cuniculus [15] = species: Oryctolagus cuniculus; assay: Fibrinolytic activity (0.8 ug) determined in fibrinogen-agarose mixture coagulated with […] of thrombin; type: functional; method in brief: as §4
Oryctolagus cuniculus [16] = species: Oryctolagus cuniculus; assay: Fibrinolytic activity (0.7 ug) determined in fibrinogen-agarose mixture coagulated with […] of thrombin; type: functional; method in brief: as §4
PC-12 [17] = assay: Free radical scavenging activity of compound (50 uM) evaluated against […] in PC12 cells; type: functional, cell-based; conditions: Rattus norvegicus
Oryctolagus cuniculus [18] = species: Oryctolagus cuniculus; assay: Effect (2.1 ug) on euglobulin clot lysis time determined using rabbit euglobulin; type: functional; method in brief: as §3
PC-12 [19] = assay: Free radical scavenging activity of compound (50 uM) evaluated against OH in PC12 cells; type: functional, cell-based; conditions: Rattus norvegicus; method in brief: as §1
PC-12 [20] = assay: Free radical scavenging activity of compound (50 uM) evaluated against hydrogen peroxide in PC12 cells; type: functional, cell-based; conditions: Rattus norvegicus; method in brief: as §1
Rattus norvegicus [21] = assay: Thrombolytic activity (5 umol/kg) expressed as the reduction of thrombus mass determined in male wistar rats; type: functional; method in brief: as §2
PC-12 [22] = assay: Free radical scavenging activity of compound (200 uM) evaluated against […] in PC12 cells; type: functional, cell-based; conditions: Rattus norvegicus
Rattus norvegicus [23] = assay: Thrombolytic activity (10 umol/kg) expressed as the reduction of thrombus mass determined in male wistar rats; type: functional; method in brief: as §2
PC-12 [24] = assay: Free radical scavenging activity of compound (200 uM) evaluated against hydrogen peroxide in PC12 cells; type: functional, cell-based; conditions: Rattus norvegicus; method in brief: as §1
PC-12 [25] = assay: Free radical scavenging activity of compound (200 uM) evaluated against OH in PC12 cells; type: functional, cell-based; conditions: Rattus norvegicus; method in brief: as §1
Rattus norvegicus [26] = assay: Thrombolytic activity (1 umol/kg) expressed as the reduction of thrombus mass determined in male wistar rats; type: functional; method in brief: as §2
Oryctolagus cuniculus [27] = species: Oryctolagus cuniculus; assay: Effect (2.3 ug) on euglobulin clot lysis time determined using rabbit euglobulin; type: functional; method in brief: as §3
Oryctolagus cuniculus [28] = species: Oryctolagus cuniculus; assay: Fibrinolytic activity (5 IU)) determined in fibrinogen-agarose mixture coagulated with […] of thrombin; type: functional; method in brief: as §4
Rattus norvegicus [29] = assay: Thrombolytic activity (20 000 IU/kg) expressed as the reduction of thrombus mass determined in male wistar rats; type: functional, organism-based; method in brief: as §2
Oryctolagus cuniculus [30] = species: Oryctolagus cuniculus; assay: Effect (5 IU) on euglobulin clot lysis time determined using rabbit euglobulin; type: functional; method in brief: as §3

EC50 (PC-12 [1]): 28.1 µM
EC50 (PC-12 [2]): 89.1 µM
EC50 (PC-12 [14]): 98.1 µM
Compound: C[C@H](NC(=O)COc1ccc(C2=[N+]([O-])C(C)(C)C(C)(C)N2O)cc1)C(=O)N[C@@H](CCCN=C(N)N)C(=O)N1CCC[C@H]1C(=O)N[C@@H](C)C(=O)N[C@@H](CCCCN)C(=O)O (X1-ARPAK-OH)
Inhibition (Rattus norvegicus [3]): 78.6%
Reduction (Rattus norvegicus [4]): 26.88 mg
ECLT (Oryctolagus cuniculus [5]): 145.61 min
Inhibition (Rattus norvegicus [6]): 66.8%
ECLT (Oryctolagus cuniculus [7]): 104.12 min
Lysis area (Oryctolagus cuniculus [8]): 172.33 mm.mm
Lysis area (Oryctolagus cuniculus [9]): 194.54 mm.mm
Reduction (Rattus norvegicus [10]): 19.91 mg
ECLT (Oryctolagus cuniculus [11]): 123.32 min
Reduction (Rattus norvegicus [12]): 16.27 mg
Inhibition (Rattus norvegicus [13]): 92.9%
Lysis area (Oryctolagus cuniculus [15]): 215.23 mm.mm

EC50 (PC-12 [17]): 92.3 µM
EC50 (PC-12 [19]): 95.4 µM
EC50 (PC-12 [20]): 25.4 µM
Compound: C[C@H](NC(=O)[C@@H]1CCCN1C(=O)[C@H](CCCN=C(N)N)NC(=O)CNC(=O)COc1ccc(C2=[N+]([O-])C(C)(C)C(C)(C)N2O)cc1)C(=O)N[C@@H](CCCCN)C(=O)O (X1-GRPAK-OH)
Lysis area (Oryctolagus cuniculus [16]): 217.35 mm.mm
Inhibition (Rattus norvegicus [3]): 80.9%
ECLT (Oryctolagus cuniculus [18]): 105.01 min
Reduction (Rattus norvegicus [4]): 26.64 mg
ECLT (Oryctolagus cuniculus [5]): 147.22 min
Inhibition (Rattus norvegicus [6]): 69.3%
Lysis area (Oryctolagus cuniculus [8]): 175.04 mm.mm
Lysis area (Oryctolagus cuniculus [9]): 196.87 mm.mm
Reduction (Rattus norvegicus [10]): 19.7 mg
ECLT (Oryctolagus cuniculus [11]): 126.51 min
Reduction (Rattus norvegicus [12]): 16.34 mg
Inhibition (Rattus norvegicus [13]): 96%

EC50 (PC-12 [22]): 91.8 µM
EC50 (PC-12 [24]): 74.6 µM
EC50 (PC-12 [25]): 94.2 µM
Compound: C[C@H](NC(=O)[C@@H]1CCCN1C(=O)[C@H](CCCN=C(N)N)NC(=O)[C@H](CCC(N)=O)NC(=O)COc1ccc(C2=[N+]([O-])C(C)(C)C(C)(C)N2O)cc1)C(=O)N[C@@H](CCCCN)C(=O)O (X1-QRPAK-OH)
Reduction (Rattus norvegicus [21]): 20.43 mg
Inhibition (Rattus norvegicus [3]): 80.1%
ECLT (Oryctolagus cuniculus [5]): 136 min
Reduction (Rattus norvegicus [23]): 28.85 mg
Inhibition (Rattus norvegicus [6]): 68.3%
Lysis area (Oryctolagus cuniculus [8]): 195.38 mm.mm
Reduction (Rattus norvegicus [26]): 16.4 mg
Lysis area (Oryctolagus cuniculus [9]): 215.12 mm.mm
ECLT (Oryctolagus cuniculus [11]): 117.96 min
ECLT (Oryctolagus cuniculus [27]): 100.09 min
Inhibition (Rattus norvegicus [13]): 95.6%
Lysis area (Oryctolagus cuniculus [15]): 230.15 mm.mm

Compound: UROKINASE
Lysis area (Oryctolagus cuniculus [28]): 224 mm.mm
Reduction (Rattus norvegicus [29]): 25.4 mg
ECLT (Oryctolagus cuniculus [30]): 126 min
